The results in this text go back to ChEMBL document CHEMBL1147355, “Tricolorin A, major phytogrowth inhibitor from Ipomoea tricolor” (J Nat Prod, 1993).

Data set [1] has as its system Amaranthus hypochondriacus. The data set is described as follows: Stimulation of Amaranthus hypochondriacus radicle growth at 1 ug/ml incubated in dark at 27 degC measured after 24 hrs relative to control. The format is functional. Put shortly: (§1)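 Petri-dish seed assay at 1 µg/ml, with sample in MeOH-H2O (1:1) air-dried before seeding. Held in the dark at 27° and scored at 24 h (Amaranthus) or 48 h (E. crus-galli). Radicle growth expressed relative to untreated controls.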

The test system of data set [2] is Echinochloa crus-galli. Briefly: Stimulation of Echinochloa crus-galli radicle growth at 1 ug/ml incubated in dark at 27 degC measured after 48 hrs relative to control. The class given is functional. Put shortly:
as §1

Data set [3] relates to Amaranthus hypochondriacus. The data set is described as follows: Phytogrowth-inhibitory activity against Amaranthus hypochondriacus assessed as inhibition of seed germination incubated in dark at 27 degC measured after 24 hrs. The format is functional, organism-based. Put shortly: (§2)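 Seeds in Petri dishes with test sample applied in MeOH-H2O (1:1), solvent air-dried before use. Kept in the dark at 27°: 24 h for Amaranthus, 48 h for E. crus-galli. Germination percentage and radicle length scored. Controls: 2,4-D positive, solvent-only negative. Germination IC50 from linear regression; radicle-growth IC50 from probit analysis.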

Another data set has as its system Lu1. Briefly: Cytotoxicity against human Lu1 cells. The class given is functional. The settings on record: read-out: ED50 (the source's name). Summed up:
(§3)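 Cell lines established from primary human tumors at a university surgical oncology division and tested in vitro following an earlier cytotoxicity protocol. The value is reported as ED50.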

The test system of data set [4] is Echinochloa crus-galli. Briefly: Phytogrowth-inhibitory activity against Echinochloa crus-galli assessed as inhibition of radicle growth incubated in dark at 27 degC measured after 48 hrs. The format is functional, organism-based. Put shortly:
as §2

For data set [5], the system named is Echinochloa crus-galli. The data set is described as follows: Phytogrowth-inhibitory activity against Echinochloa crus-galli assessed as inhibition of radicle growth at 100 ug/ml incubated in dark at 27 degC measured after 48 hrs. The format is functional. Conditions: read-out: GI. Put shortly: (§4)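 Samples in MeOH-H2O (1:1) were added to Petri dishes and air-dried, giving a final 100 µg/ml. Solvent-only dishes served as negative controls and 2,4-D as positive control. Dishes were kept dark at 27°. Radicle length was read at 24 h for A. leucocarpus and 48 h for E. crus-galli. Results are % of untreated control, 4 replicates × 20 seedlings, with ANOVA/Duncan.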

Data set [6] has as its system Amaranthus hypochondriacus. Briefly: Phytogrowth-inhibitory activity against Amaranthus hypochondriacus assessed as inhibition of radicle growth at 100 ug/ml incubated in dark at 27 degC measured after 24 hrs. The class given is functional. Conditions: read-out: GI. Summed up: as §4
A further data set has as its system HT-1080. The data set is described as follows: Cytotoxicity against human HT1080 cells. The format is functional. The settings on record: read-out: ED50 (the source's name). Summed up:
(§5)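 Cell lines obtained from ATCC and tested in vitro following an earlier cytotoxicity protocol. The value is reported as ED50.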

A further data set is filed under the species Bos taurus. The data set is described as follows: (§6) Displacement of [3H]PDBu from protein kinase C in calf brain homogenate by scintillation counting. The format is tissue-based. Summed up: (§7)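 Incubation mix contained 50 mM Tris/HCl (pH 7.4), 1 mM CaCl2, 39.2 nM [3H]PDBu, 50 µg/ml calf brain homogenate as the protein kinase C source, and compound in DMSO. Tubes ran 1 h at ambient temperature, then were filtered onto glass fiber and counted. Nonspecific binding was taken as the part not displaced by 100-fold excess unlabelled PDBu. Curve used five-fold dilutions from 200 to 0.32 µg/ml, 4 replicates.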

Data set [7] can be described thus: as §6. The format is tissue-based, Bos taurus. Put shortly: as §7
Another data set concerns KB. Briefly: Cytotoxicity against human KB cells. The format is functional. The settings on record: read-out: ED50 (the source's name). Summed up:
as §5

The subject of data set [8] is Amaranthus hypochondriacus. Briefly: Phytogrowth-inhibitory activity against Amaranthus hypochondriacus assessed as inhibition of radicle growth incubated in dark at 27 degC measured after 24 hrs. The format is functional, organism-based. Put shortly:
as §2

The nature of data set [9]: Cytotoxicity against human BC1 cells. The class given is functional. The settings on record: read-out: ED50 (the source's name). Summed up:
as §3

The test system of another data set is P388. Briefly: Cytotoxicity against mouse P388 cells. The class given is functional. Conditions: read-out: ED50 (the source's name). Summed up:
as §5

The test system of the next data set is Staphylococcus aureus. Briefly: Antibacterial activity against Staphylococcus aureus ATCC 25923 by agar diffusion technique. The class given is functional.
Data set [10] can be described thus: Cytotoxicity against drug-resistant human KBV1 cells. The format is functional. The settings on record: KB-V1, read-out: ED50 (the source's name).
In the next data set the test system is ZR-75-1. Briefly: Cytotoxicity against human ZR-75-1 cells. The format is functional. Conditions: read-out: ED50 (the source's name). Summed up:
as §5

A further data set concerns A-431. Briefly: Cytotoxicity against human A431 cells. The format is functional. Conditions: read-out: ED50 (the source's name). Summed up:
as §5

In another data set the test system is Col2. The data set is described as follows: Cytotoxicity against human Col2 cells. The format is functional. The settings on record: read-out: ED50 (the source's name). Put shortly: as §3
Another data set deals with LNCaP. Briefly: Cytotoxicity against human LNCAP cells. The class given is functional. Conditions: read-out: ED50 (the source's name). Summed up: as §5
For another data set, the system named is SK-MEL-2. Briefly: Cytotoxicity against human SK-MEL-2 cells. The class given is functional. The settings on record: read-out: ED50 (the source's name). Summed up:
as §3

The nature of data set [11]: Toxicity in brine shrimp assessed as lethality. Conditions: artemia, in vivo. The format is organism-based.
Data set [12] has as its system Echinochloa crus-galli. Briefly: Phytogrowth-inhibitory activity against Echinochloa crus-galli assessed as inhibition of seed germination incubated in dark at 27 degC measured after 48 hrs. The class given is functional, organism-based. Put shortly:
as §2

In brackets after ≈: the same amount, converted by molar mass.

Turning to `O=C(O)COc1ccc(Cl)cc1Cl` [2,4-DICHLOROPHENOXYACETIC ACID], the Activity (in [1]; in the data set on Echinochloa crus-galli [2]) was 4% each time.

For `CCCCC[C@H]1CCCCCCCCCC(=O)O[C@H]2[C@H](O)[C@@H](CO)O[C@@H](O[C@H]3[C@H](O1)O[C@H](C)[C@H](O)[C@@H]3O)[C@@H]2O[C@@H]1O[C@@H](C)[C@H](OC(=O)[C@@H](C)CC)[C@@H](O[C@@H]2O[C@@H](C)[C@H](O)[C@@H](O)[C@H]2O)[C@H]1OC(=O)[C@@H](C)CC` [TRICOLORIN A], the IC50 in data set [3] was found to be 152 µg/mL (≈ 149 µM); with Echinochloa crus-galli [4], 12.6 µg/mL (≈ 12.3 µM); in data set [7], 44.1 µg/mL (≈ 43.1 µM); in data set [8], 37 µg/mL (≈ 36.2 µM); in the data set on Echinochloa crus-galli [12], 36.9 µg/mL (≈ 36.1 µM). For the same compound, the EC50 with Lu1 is 5.5 µg/mL (≈ 5.38 µM); in the data set on HT-1080 it was 6.3 µg/mL (≈ 6.16 µM); in the data set with KB, > 20 µg/mL; in data set [9] it was 2.2 µg/mL (≈ 2.15 µM); with P388, 2.2 µg/mL (≈ 2.15 µM); in [10], > 20 µg/mL. Moreover, the EC50 in the data set with ZR-75-1 was found to be 8.1 µg/mL (≈ 7.92 µM); with A-431 it was 10.3 µg/mL (≈ 10.1 µM); in the data set on Col2, 8.9 µg/mL (≈ 8.7 µM); in the data set with LNCaP it was 5.8 µg/mL (≈ 5.67 µM); in the data set with SK-MEL-2 it was 7.6 µg/mL (≈ 7.43 µM). Moreover, the Activity result with Echinochloa crus-galli [4] is “Dose-dependent effect”; in the data set listed under Bos taurus, “Dose-dependent effect”; in data set [1] it was 4%; with Echinochloa crus-galli [2], 4%; in data set [8], “Dose-dependent effect”. Also, the inhibition of growth at 100 µg/mL in the data set on Echinochloa crus-galli [5] was determined as 78.8%; in data set [6], 68.3%. The MIC against Staphylococcus aureus came out at 1.8 µg/mL (≈ 1.76 µM). Moreover, the LC50 in [11] was determined as 18.2 µg/mL (≈ 17.8 µM).
